Source: ChEMBL document CHEMBL5252646, “Novel thienocycloalkylpyridazinones as useful scaffolds for acetylcholinesterase inhibition and serotonin 5-HT6 receptor interaction” (Bioorg Med Chem, 2023)
Activity calls are given as the source filed them. The rule behind the calls is not given here.

target: T1, 5-hydroxytryptamine receptor 4 (Homo sapiens, UniProt Q13639); assay: Antagonist activity at 5-HT4 receptor in human HeLa cells assessed as inhibition of intracellular calcium mobilization incubated for 2 hrs by FLIPR assay; type: cell-based; details: not given
T1 sequence (Q13639 whole entry): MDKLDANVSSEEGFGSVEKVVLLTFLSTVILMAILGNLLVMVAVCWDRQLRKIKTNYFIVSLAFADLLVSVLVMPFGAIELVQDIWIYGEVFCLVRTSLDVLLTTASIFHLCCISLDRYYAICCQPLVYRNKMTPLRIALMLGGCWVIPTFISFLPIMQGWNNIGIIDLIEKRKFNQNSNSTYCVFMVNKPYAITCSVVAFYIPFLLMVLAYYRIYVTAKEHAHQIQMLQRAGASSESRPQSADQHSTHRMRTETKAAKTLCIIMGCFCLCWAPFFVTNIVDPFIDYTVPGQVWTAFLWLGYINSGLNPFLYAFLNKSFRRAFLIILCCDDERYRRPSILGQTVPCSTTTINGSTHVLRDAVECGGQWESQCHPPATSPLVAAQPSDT
Method in brief: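 HeLa cells stably expressing human 5-HT4, seeded the day before at 20,000 cells/well. Medium replaced with DMEM plus Calcium 6 dye, then 2 h at 37 °C. Compounds and standard added afterwards. Fluorescence from intracellular calcium mobilization (ex 480 nm, em 540 nm) recorded every second after a baseline was set. Run in duplicate.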

For `Cn1cc(C(=O)OCC2CCN(CCNS(C)(=O)=O)CC2)c2ccccc21`, the Ki was 1.4 nM.

target: T1, 5-hydroxytryptamine receptor 4; assay: Antagonist activity at 5-HT4 receptor in human HeLa cells assessed as inhibition of intracellular calcium mobilization at 10 uM incubated for 2 hrs by FLIPR assay; type: cell-based; details: not given
Method in brief: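 HeLa cells stably expressing human 5-HT4, 20,000 per well, seeded the day before. Medium replaced with DMEM plus Calcium 6 dye, 2 h at 37 °C, then compounds and standard added. Intracellular calcium read by fluorescence (ex 480, em 540 nm) every second after a baseline. Duplicates.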

Compared with `O=C1CC2Cc3ccsc3C2=NN1CCCCN1CCN(Cc2cccc3c2ccn3S(=O)(=O)c2ccccc2)CC1` (stereo unspecified), `O=C1CC2CCc3ccsc3C2=NN1CCCCCCN1CCN(Cc2cccc3c2ccn3S(=O)(=O)c2ccccc2)CC1` (stereo unspecified) is lower in inhibition: 26% for the first, 12% for the second.

Work on `O=C1CC2CCc3ccsc3C2=NN1CCCCCCCN1CCN(Cc2cccc3c2ccn3S(=O)(=O)c2ccccc2)CC1` (stereo unspecified) yielded an inhibition of 16%.

`O=C1CC2Cc3ccsc3C2=NN1CCCCCCCN1CCN(Cc2cccc3c2ccn3S(=O)(=O)c2ccccc2)CC1` (stereo unspecified) was tested, and the inhibition was “inactive”.
`O=C1CC2CCc3ccsc3C2=NN1CCCCN1CCN(Cc2cccc3c2ccn3S(=O)(=O)c2ccccc2)CC1` (stereo unspecified) was tested, and the inhibition was “inactive”.
For `O=C1CC2Cc3ccsc3C2=NN1CCCCCN1CCN(Cc2cccc3c2ccn3S(=O)(=O)c2ccccc2)CC1` (stereo unspecified), the inhibition was “inactive”.
`O=C1CC2CCc3ccsc3C2=NN1CCCCCN1CCN(Cc2cccc3c2ccn3S(=O)(=O)c2ccccc2)CC1` (stereo unspecified) was tested, and the inhibition was “inactive”.
In the case of `O=C1CC2Cc3ccsc3C2=NN1CCCCCCN1CCN(Cc2cccc3c2ccn3S(=O)(=O)c2ccccc2)CC1` (stereo unspecified), the inhibition is reported as “inactive”.

target: T2, 5-hydroxytryptamine receptor 7 (Homo sapiens, UniProt P34969); assay: Displacement of [3H]SB269970 from human 5-HT7 receptor expressed in HEK cell membrane at 10 uM incubated for 60 mins by microplate beta scintillation counting analysis; type: cell membranes; details: not given
T2 sequence (P34969 whole entry): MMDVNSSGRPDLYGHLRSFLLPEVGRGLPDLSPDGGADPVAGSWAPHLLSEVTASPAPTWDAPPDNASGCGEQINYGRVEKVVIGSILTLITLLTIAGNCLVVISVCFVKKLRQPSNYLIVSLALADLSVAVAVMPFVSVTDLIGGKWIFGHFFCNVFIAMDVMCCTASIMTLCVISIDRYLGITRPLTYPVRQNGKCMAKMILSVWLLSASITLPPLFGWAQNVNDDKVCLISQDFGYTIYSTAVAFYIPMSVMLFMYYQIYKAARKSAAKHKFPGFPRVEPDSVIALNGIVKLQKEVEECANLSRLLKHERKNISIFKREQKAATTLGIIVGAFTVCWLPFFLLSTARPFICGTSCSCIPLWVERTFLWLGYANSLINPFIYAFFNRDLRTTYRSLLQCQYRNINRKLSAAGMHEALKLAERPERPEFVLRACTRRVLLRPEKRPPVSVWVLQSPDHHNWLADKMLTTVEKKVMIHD
Method in brief: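 Membranes from HEK cells expressing human 5-HT7, 2 µg per well, with 2 nM [3H]-SB269970, 60 min at 37 °C. Buffer Tris-HCl 50 mM, 4 mM CaCl2, 1 mM ascorbic acid, 0.1 mM pargyline, pH 7.4. Nonspecific binding with 25 µM clozapine. Filtered, scintillation counted. Duplicates. Displacement as % at 10 µM.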

Going from `O=C1CC2CCc3ccsc3C2=NN1CCCCN1CCCCC1` (stereo unspecified) to `O=C1CC2CCc3ccsc3C2=NN1CCCCCCN1CCN(Cc2cccc3c2ccn3S(=O)(=O)c2ccccc2)CC1` (stereo unspecified), the inhibition rises from 18% to 33%.

In the case of `O=C1CC2Cc3ccsc3C2=NN1CCCCCCN1CCN(Cc2cccc3c2ccn3S(=O)(=O)c2ccccc2)CC1` (stereo unspecified), the inhibition is reported as 39%.

same assay, conditions: filed as antagonist

For `O=C1CC2CCc3ccsc3C2=NN1CCCCCCCN1CCN(Cc2cccc3c2ccn3S(=O)(=O)c2ccccc2)CC1` (stereo unspecified), the inhibition was 43%.

target: T2, 5-hydroxytryptamine receptor 7; assay: Displacement of [3H]SB269970 from human 5-HT7 receptor expressed in HEK cell membrane incubated for 60 mins by microplate beta scintillation counting analysis; type: cell membranes; details: not given

`O=C1CC2Cc3ccsc3C2=NN1CCCCN1CCN(Cc2cccc3c2ccn3S(=O)(=O)c2ccccc2)CC1` (stereo unspecified) and `O=C1CC2Cc3ccsc3C2=NN1CCCCCN1CCN(Cc2cccc3c2ccn3S(=O)(=O)c2ccccc2)CC1` (stereo unspecified) are within 1.5-fold of each other in Ki: 2020 nM for the first, 1800 nM for the second.

Compared with `O=C1CC2Cc3ccsc3C2=NN1CCCCCCCN1CCN(Cc2cccc3c2ccn3S(=O)(=O)c2ccccc2)CC1` (stereo unspecified), `O=C1CC2CCc3ccsc3C2=NN1CCCCCN1CCN(Cc2cccc3c2ccn3S(=O)(=O)c2ccccc2)CC1` (stereo unspecified) is 2.2-fold lower in Ki: 3760 nM for the first, 1690 nM for the second.

`O=C1CC2CCc3ccsc3C2=NN1CCCCN1CCN(Cc2cccc3c2ccn3S(=O)(=O)c2ccccc2)CC1` (stereo unspecified) was tested, and the Ki was 2010 nM.

target: T3, 5-hydroxytryptamine receptor 1A (Homo sapiens) (UniProt P08908); assay: Displacement of [3H]-8-OH-DPAT from human 5-HT1A receptor expressed in HEK cell membrane at 10 uM incubated for 120 mins by microplate beta scintillation counting analysis; type: cell membranes; details: not given
T3 sequence (whole entry): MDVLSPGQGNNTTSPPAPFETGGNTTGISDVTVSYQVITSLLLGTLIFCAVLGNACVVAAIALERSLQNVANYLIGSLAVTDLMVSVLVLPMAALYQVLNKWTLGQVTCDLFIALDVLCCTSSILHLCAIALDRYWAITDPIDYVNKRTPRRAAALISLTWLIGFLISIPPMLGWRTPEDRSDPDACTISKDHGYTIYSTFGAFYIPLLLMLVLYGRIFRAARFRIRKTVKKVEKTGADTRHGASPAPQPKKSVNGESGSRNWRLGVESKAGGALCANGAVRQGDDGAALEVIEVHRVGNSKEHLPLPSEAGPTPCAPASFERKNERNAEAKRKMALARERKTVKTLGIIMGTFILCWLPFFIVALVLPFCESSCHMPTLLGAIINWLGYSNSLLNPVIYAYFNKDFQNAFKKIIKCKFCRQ
Method in brief: (§1)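 Membranes from HEK cells expressing human 5-HT1A, 10 µg per well, with 1 nM [3H]-8-OH-DPAT, 120 min at 37 °C. Buffer 50 mM Tris-HCl, 5 mM MgSO4, pH 7.4. Nonspecific binding with 10 µM 5-HT. Filtered on PEI-treated GF/C and washed, then scintillation counted. Duplicates.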

First: O=C1CC2CCc3ccsc3C2=NN1CCCCCN1CCN(Cc2cccc3c2ccn3S(=O)(=O)c2ccccc2)CC1 (stereo unspecified)
Second: O=C1CC2CCc3ccsc3C2=NN1CCCCCCN1CCN(Cc2cccc3c2ccn3S(=O)(=O)c2ccccc2)CC1 (stereo unspecified)
The inhibition of the first is higher: 35% for the first, 23% for the second.

With `O=C1CC2CCc3ccsc3C2=NN1CCCCCCCN1CCN(Cc2cccc3c2ccn3S(=O)(=O)c2ccccc2)CC1` (stereo unspecified) the inhibition was 33%.

target: T4, 5-hydroxytryptamine receptor 1A (Homo sapiens, UniProt P08908); assay: Displacement of [3H]-8-OH-DPAT from human 5-HT1A receptor expressed in HEK cell membrane incubated for 120 mins by microplate beta scintillation counting analysis; type: cell membranes; details: not given; method in brief: as §1
T4 sequence (P08908 whole entry): T3 sequence (whole entry)

`O=C1CC2Cc3ccsc3C2=NN1CCCCN1CCN(Cc2cccc3c2ccn3S(=O)(=O)c2ccccc2)CC1` (stereo unspecified) and `O=C1CC2Cc3ccsc3C2=NN1CCCCCN1CCN(Cc2cccc3c2ccn3S(=O)(=O)c2ccccc2)CC1` (stereo unspecified) are within 1.5-fold of each other in Ki: 4610 nM for the first, 3580 nM for the second.

Compared with `O=C1CC2CCc3ccsc3C2=NN1CCCCN1CCCCC1` (stereo unspecified), `O=C1CC2CCc3ccsc3C2=NN1CCCCN1CCN(Cc2cccc3c2ccn3S(=O)(=O)c2ccccc2)CC1` (stereo unspecified) is 1.5-fold lower in Ki: 4300 nM for the first, 2840 nM for the second. The second binds more tightly here.

`O=C1CC2Cc3ccsc3C2=NN1CCCCCCCN1CCN(Cc2cccc3c2ccn3S(=O)(=O)c2ccccc2)CC1` (stereo unspecified) and `O=C1CC2Cc3ccsc3C2=NN1CCCCCCN1CCN(Cc2cccc3c2ccn3S(=O)(=O)c2ccccc2)CC1` (stereo unspecified) are within 1.5-fold of each other in Ki: 6620 nM for the first, 5160 nM for the second.

target: T5, 5-hydroxytryptamine receptor 6 (Homo sapiens, UniProt P50406); assay: Displacement of [3H]-LSD from human 5-HT6 receptor expressed in HEK cell membrane at 10 uM incubated for 60 mins by microplate beta scintillation counting analysis; type: cell membranes; details: not given
T5 sequence (P50406 whole entry): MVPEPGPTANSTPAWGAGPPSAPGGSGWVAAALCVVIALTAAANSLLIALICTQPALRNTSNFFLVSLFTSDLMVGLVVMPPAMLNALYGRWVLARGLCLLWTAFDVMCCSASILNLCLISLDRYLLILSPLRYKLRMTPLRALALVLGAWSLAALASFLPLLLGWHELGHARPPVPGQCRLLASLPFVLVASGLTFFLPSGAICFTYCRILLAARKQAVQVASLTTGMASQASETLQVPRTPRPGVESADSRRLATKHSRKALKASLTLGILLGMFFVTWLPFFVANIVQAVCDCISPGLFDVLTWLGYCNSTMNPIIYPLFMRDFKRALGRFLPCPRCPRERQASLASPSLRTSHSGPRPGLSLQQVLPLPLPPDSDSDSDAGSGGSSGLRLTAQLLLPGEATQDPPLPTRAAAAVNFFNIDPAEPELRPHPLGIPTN
Method in brief: (§2)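 Membranes from HEK cells expressing human 5-HT6, 5 µg per well, with 2 nM [3H]-LSD, 60 min at 37 °C. Buffer 50 mM Tris-HCl, 10 mM MgCl2, 0.5 mM EDTA, pH 7.4. Nonspecific binding with 100 µM 5-HT. Filtered on GF/C, scintillation counted.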

`O=C1CC2CCc3ccsc3C2=NN1CCCCN1CCCCC1` (stereo unspecified) was tested, and the inhibition was 30%.

target: T5, 5-hydroxytryptamine receptor 6; assay: Displacement of [3H]-LSD from human 5-HT6 receptor expressed in HEK cell membrane incubated for 60 mins by microplate beta scintillation counting analysis; type: cell membranes; details: not given; method in brief: as §2

First: O=C1CC2Cc3ccsc3C2=NN1CCCCN1CCN(Cc2cccc3c2ccn3S(=O)(=O)c2ccccc2)CC1 (stereo unspecified)
Second: O=C1CC2Cc3ccsc3C2=NN1CCCCCN1CCN(Cc2cccc3c2ccn3S(=O)(=O)c2ccccc2)CC1 (stereo unspecified)
The Ki of the first is 23-fold higher: 193 nM for the first, 8.4 nM for the second.

`O=C1CC2Cc3ccsc3C2=NN1CCCCCCCN1CCN(Cc2cccc3c2ccn3S(=O)(=O)c2ccccc2)CC1` (stereo unspecified) and `O=C1CC2Cc3ccsc3C2=NN1CCCCCCN1CCN(Cc2cccc3c2ccn3S(=O)(=O)c2ccccc2)CC1` (stereo unspecified) are within 1.5-fold of each other in Ki: 80 nM for the first, 68 nM for the second.

First: O=C1CC2CCc3ccsc3C2=NN1CCCCN1CCN(Cc2cccc3c2ccn3S(=O)(=O)c2ccccc2)CC1 (stereo unspecified)
Second: O=C1CC2CCc3ccsc3C2=NN1CCCCCN1CCN(Cc2cccc3c2ccn3S(=O)(=O)c2ccccc2)CC1 (stereo unspecified)
The Ki of the first is 3.7-fold higher: 236 nM for the first, 63 nM for the second.

`O=C1CC2CCc3ccsc3C2=NN1CCCCCCCN1CCN(Cc2cccc3c2ccn3S(=O)(=O)c2ccccc2)CC1` (stereo unspecified) and `O=C1CC2CCc3ccsc3C2=NN1CCCCCCN1CCN(Cc2cccc3c2ccn3S(=O)(=O)c2ccccc2)CC1` (stereo unspecified) are within 1.5-fold of each other in Ki: 87 nM for the first, 102 nM for the second.

target: Cholinesterase (Homo sapiens, UniProt P06276); assay: Inhibition of human BChE using butyrylthiocholine iodide as substrate at 10 uM preincubated with enzyme for 20 mins followed by substrate addition and measured for 5 mins by Ellman's spectrophotometric method; details: time 25.0 min
Sequence (P06276 whole entry): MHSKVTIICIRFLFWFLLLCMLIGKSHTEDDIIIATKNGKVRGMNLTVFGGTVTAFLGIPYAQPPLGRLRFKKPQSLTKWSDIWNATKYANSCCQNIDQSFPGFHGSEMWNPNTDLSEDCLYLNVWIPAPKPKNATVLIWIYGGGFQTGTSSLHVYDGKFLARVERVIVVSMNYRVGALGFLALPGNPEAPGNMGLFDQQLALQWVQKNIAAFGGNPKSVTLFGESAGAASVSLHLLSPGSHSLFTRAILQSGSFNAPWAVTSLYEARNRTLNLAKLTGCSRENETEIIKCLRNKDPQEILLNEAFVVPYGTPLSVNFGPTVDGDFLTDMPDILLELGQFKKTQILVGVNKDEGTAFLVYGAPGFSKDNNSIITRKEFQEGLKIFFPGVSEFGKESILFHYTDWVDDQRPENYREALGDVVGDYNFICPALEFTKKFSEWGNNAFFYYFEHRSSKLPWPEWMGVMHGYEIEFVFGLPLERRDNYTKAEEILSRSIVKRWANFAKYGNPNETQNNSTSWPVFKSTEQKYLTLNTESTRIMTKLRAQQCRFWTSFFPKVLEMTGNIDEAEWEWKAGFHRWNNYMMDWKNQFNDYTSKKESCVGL

`O=C1CC2CCc3ccsc3C2=NN1CCCCN1CCCCC1` (stereo unspecified) showed an inhibition of 9%.

target: Acetylcholinesterase (Homo sapiens, UniProt P22303); assay: Inhibition of human AChE using acetylthiocholine iodide as substrate preincubated with enzyme for 20 mins followed by substrate addition and measured for 5 mins by Ellman's spectrophotometric method; details: not given
Sequence (P22303 whole entry): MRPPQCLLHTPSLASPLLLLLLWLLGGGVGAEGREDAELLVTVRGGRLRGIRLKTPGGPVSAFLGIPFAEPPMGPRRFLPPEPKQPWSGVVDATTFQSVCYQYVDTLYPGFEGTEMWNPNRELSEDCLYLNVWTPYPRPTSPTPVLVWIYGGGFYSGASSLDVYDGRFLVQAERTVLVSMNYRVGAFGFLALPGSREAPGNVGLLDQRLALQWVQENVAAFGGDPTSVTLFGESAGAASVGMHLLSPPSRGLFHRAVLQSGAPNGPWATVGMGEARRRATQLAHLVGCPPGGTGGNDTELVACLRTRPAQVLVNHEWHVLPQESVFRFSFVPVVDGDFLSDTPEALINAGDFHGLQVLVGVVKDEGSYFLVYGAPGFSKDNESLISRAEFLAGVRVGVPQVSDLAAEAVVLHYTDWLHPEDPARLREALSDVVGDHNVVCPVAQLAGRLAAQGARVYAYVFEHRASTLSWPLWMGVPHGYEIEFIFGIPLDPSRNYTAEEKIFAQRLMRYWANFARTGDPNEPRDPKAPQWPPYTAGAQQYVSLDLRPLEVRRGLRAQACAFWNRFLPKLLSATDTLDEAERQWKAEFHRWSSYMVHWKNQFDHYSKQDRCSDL

Going from `O=C1CC2Cc3ccsc3C2=NN1CCCCN1CCN(Cc2cccc3c2ccn3S(=O)(=O)c2ccccc2)CC1` (stereo unspecified) to `O=C1CC2Cc3ccsc3C2=NN1CCCCCN1CCN(Cc2cccc3c2ccn3S(=O)(=O)c2ccccc2)CC1` (stereo unspecified), the IC50 rises from 3550 nM to 6890 nM (1.9-fold). The first is the more potent here.

Compared with `O=C1CC2CCc3ccsc3C2=NN1CCCCN1CCCCC1` (stereo unspecified), `O=C1CC2CCc3ccsc3C2=NN1CCCCN1CCN(Cc2cccc3c2ccn3S(=O)(=O)c2ccccc2)CC1` (stereo unspecified) is 3.6-fold higher in IC50: 2090 nM for the first, 7610 nM for the second.

`O=C1CC2Cc3ccsc3C2=NN1CCCCCCCN1CCN(Cc2cccc3c2ccn3S(=O)(=O)c2ccccc2)CC1` (stereo unspecified) and `O=C1CC2Cc3ccsc3C2=NN1CCCCCCN1CCN(Cc2cccc3c2ccn3S(=O)(=O)c2ccccc2)CC1` (stereo unspecified) are within 1.5-fold of each other in IC50: 7180 nM for the first, 9180 nM for the second.

First: O=C1CC2CCc3ccsc3C2=NN1CCCCCN1CCN(Cc2cccc3c2ccn3S(=O)(=O)c2ccccc2)CC1 (stereo unspecified)
Second: O=C1CC2CCc3ccsc3C2=NN1CCCCCCN1CCN(Cc2cccc3c2ccn3S(=O)(=O)c2ccccc2)CC1 (stereo unspecified)
The IC50 of the first is 2.2-fold lower: 4440 nM for the first, 9800 nM for the second. The first is the more potent here.

`O=C1CC2CCc3ccsc3C2=NN1CCCCCCCN1CCN(Cc2cccc3c2ccn3S(=O)(=O)c2ccccc2)CC1` (stereo unspecified) was tested, and the IC50 was 4560 nM.
